Data on three compounds can be found in ChEMBL document CHEMBL1649443, “Novel S-adenosylmethionine decarboxylase inhibitors for the treatment of human African trypanosomiasis” (Antimicrob Agents Chemother, 2009).

SMILES strings stand for the structures. The source made the active and inactive calls.

In series [1] the test system is Trypanosoma brucei rhodesiense. Kind of series: Antiparasitic activity against Trypanosoma brucei rhodesiense STIB 900 clone after 72 hrs by Alamar blue assay. Format: functional, organism-based. The conditions noted are these: STIB 900, 72 h. A general note: Alamar Blue is a resazurin reagent that responds to reducing activity.
A short description of series [2]: Metabolic stability in rat liver microsomes assessed as intrinsic clearance up to 45 mins by LC/MS/MS analysis. Format: ADME, Microsome.
The nature of series [3]: Metabolic stability in human liver microsomes assessed as intrinsic clearance up to 45 mins by LC/MS/MS analysis. The format is ADME, Microsome.
Series [4] in a line: Metabolic stability in rat hepatocytes assessed as intrinsic clearance up to 45 mins by LC/MS/MS analysis. Format: ADME, cell-based, Liver, Hepatocyte.
A short description of series [5]: Metabolic stability in human hepatocytes assessed as intrinsic clearance up to 45 mins by LC/MS/MS analysis. The format is ADME, cell-based, Liver, Hepatocyte.
The target in the next series is Cytochrome P450 3A4 (Homo sapiens, UniProt P08684). Kind of series: (§1) Inhibition of human cytochrome P450 3A4.
Sequence of Cytochrome P450 3A4 (P08684 whole entry): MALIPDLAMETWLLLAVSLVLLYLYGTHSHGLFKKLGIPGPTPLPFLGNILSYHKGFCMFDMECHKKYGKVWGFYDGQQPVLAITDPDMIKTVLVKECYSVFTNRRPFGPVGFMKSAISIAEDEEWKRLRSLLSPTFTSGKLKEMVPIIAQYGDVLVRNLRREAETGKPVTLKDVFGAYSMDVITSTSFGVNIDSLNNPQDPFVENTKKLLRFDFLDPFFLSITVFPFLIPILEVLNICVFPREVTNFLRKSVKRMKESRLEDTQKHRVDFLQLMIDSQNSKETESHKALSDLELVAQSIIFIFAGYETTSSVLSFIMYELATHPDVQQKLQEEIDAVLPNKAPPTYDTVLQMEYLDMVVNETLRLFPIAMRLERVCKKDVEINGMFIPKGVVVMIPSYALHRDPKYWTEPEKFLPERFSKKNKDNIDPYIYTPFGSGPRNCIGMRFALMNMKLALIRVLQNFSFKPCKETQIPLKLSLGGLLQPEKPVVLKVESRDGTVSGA
A further series has as its target Cytochrome P450 2D6 (Homo sapiens, UniProt P10635). Kind of series: (§2) Inhibition of human cytochrome P450 2D6.
Another series addresses Cytochrome P450 2C9 (Homo sapiens, UniProt P11712). Kind of series: (§3) Inhibition of human cytochrome P450 2C9.
The target of another series is Cytochrome P450 2C19 (Homo sapiens, UniProt P33261). Kind of series: (§4) Inhibition of human cytochrome P450 2C19.
Sequence of Cytochrome P450 2C19 (P33261 whole entry): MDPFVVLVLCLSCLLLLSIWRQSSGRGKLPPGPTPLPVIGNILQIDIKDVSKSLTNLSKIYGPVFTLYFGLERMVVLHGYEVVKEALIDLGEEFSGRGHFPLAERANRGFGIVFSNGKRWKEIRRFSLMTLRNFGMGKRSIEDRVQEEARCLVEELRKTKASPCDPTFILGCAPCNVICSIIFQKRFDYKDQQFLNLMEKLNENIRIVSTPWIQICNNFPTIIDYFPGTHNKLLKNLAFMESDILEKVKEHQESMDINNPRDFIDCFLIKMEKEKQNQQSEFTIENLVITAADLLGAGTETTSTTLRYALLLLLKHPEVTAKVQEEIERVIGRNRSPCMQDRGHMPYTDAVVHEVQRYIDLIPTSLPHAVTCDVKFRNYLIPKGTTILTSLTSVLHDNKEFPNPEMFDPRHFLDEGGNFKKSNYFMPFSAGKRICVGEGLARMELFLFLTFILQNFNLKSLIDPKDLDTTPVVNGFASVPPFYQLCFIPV
The next series has as its target T1, Cytochrome P450 1A2 (Homo sapiens, UniProt P05177).
T1 sequence (P05177 whole entry): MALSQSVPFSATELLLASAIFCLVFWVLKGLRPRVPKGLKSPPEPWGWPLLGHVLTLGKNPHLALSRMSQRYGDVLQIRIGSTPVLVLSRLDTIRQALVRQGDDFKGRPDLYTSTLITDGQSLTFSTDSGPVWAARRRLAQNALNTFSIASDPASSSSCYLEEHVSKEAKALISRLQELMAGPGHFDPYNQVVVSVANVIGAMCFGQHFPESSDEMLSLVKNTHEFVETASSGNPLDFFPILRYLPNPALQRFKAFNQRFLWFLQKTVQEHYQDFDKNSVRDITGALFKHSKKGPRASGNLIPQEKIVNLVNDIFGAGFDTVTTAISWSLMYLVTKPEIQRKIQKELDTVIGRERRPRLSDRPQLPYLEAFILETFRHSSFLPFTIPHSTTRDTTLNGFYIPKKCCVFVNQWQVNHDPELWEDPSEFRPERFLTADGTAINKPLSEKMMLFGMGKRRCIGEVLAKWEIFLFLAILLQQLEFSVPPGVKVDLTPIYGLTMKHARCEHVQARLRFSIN
Kind of series: (§5) Inhibition of human cytochrome P450 1A2.

Series [6] can be described thus: Protein binding in human plasma at pH 7.4 after 4 hrs. Format: ADME, cell-free. The conditions noted are these: read-out: PPB (converted).
A short description of series [7]: Protein binding in mouse plasma at pH 7.4 after 4 hrs. The format is ADME, cell-free. The following applies: read-out: PPB (converted).
Series [8] is described as follows: AUC in mouse blood at 50 mg/kg, ip administered as single dose. Format: ADME, organism-based. More on the design: dose 50 mg/kg, route intraperitoneal.
Series [9] is described as follows: AUC in mouse brain at 50 mg/kg, ip administered as single dose. Format: ADME, organism-based. More on the design: dose 50 mg/kg, route intraperitoneal.
Series [10] can be described thus: Half life in mouse at 50 mg/kg, ip administered as single dose. The format is ADME, organism-based. The following applies: in vivo. Further details: dose 50 mg/kg, route intraperitoneal.
The nature of series [11]: Cmax in mouse blood at 50 mg/kg, ip administered as single dose. The format is ADME, organism-based. Further details: dose 50 mg/kg, route intraperitoneal.
Series [12] can be described thus: Cmax in mouse brain at 50 mg/kg, ip administered as single dose. Format: ADME, organism-based. Further details: dose 50 mg/kg, route intraperitoneal.
A short description of another series: in vivo. The following applies: mouse, brain, ip, 50 mg/kg.
Series [13] in a line: Kinetic solubility in phosphate-buffered saline at pH 7.4 after 16 to 24 hrs by UV spectrophotometry.
Series [14] can be described thus: Permeability of the compound after 4 hrs by PAMPA assay. Format: ADME. The conditions noted are these: read-out: permeability.
Series [15] in a line: Metabolic stability in rat plasma assessed as compound remaining after 4 hrs. The format is ADME, cell-free. The conditions noted are these: read-out: Stability.
The nature of series [16]: Metabolic stability in human assessed as compound remaining plasma after 4 hrs. The format is ADME, cell-free. The conditions noted are these: read-out: Stability.
Series [17] in a line: Permeability across apical to basolateral side of human Caco2 cells. Format: ADME, cell-based. The conditions noted are these: Caco-2, read-out: permeability.
The nature of series [18]: Permeability across basolateral to apical side of human Caco2 cells. The format is ADME, cell-based. The conditions noted are these: Caco-2, read-out: permeability. (Caco-2 monolayers are a common model of the intestinal barrier.)
The test system of series [19] is Trypanosoma brucei brucei. Kind of series: Antiparasitic activity against Trypanosoma brucei brucei STIB 795 infected in mouse assessed as mean survival days at 50 mg/kg, ip qd for 4 days administered on 3rd day of infection (reference value: 6.75 days). The format is functional. The following applies: route intraperitoneal.
Series [20] concerns Trypanosoma brucei brucei. Kind of series: Antiparasitic activity against Trypanosoma brucei brucei LAB 110 EATRO infected in mouse assessed as mean survival days at 50 mg/kg/day, ip bid for 4 days administered on 1st day of infection and measured through day 40 post infection. The format is functional. The conditions noted are these: route intraperitoneal.
Series [21] is described as follows: Metabolic stability in rat whole blood assessed as compound remaining. The format is ADME, tissue-based.
Series [22] can be described thus: Partition coefficient in RBCs. The format is ADME, cell-based. The conditions noted are these: erythrocyte.
Series [23] has as its system Trypanosoma brucei brucei. Kind of series: Antiparasitic activity against Trypanosoma brucei brucei LAB 110 EATRO infected in mouse assessed as parasitemia cure incidence at 50 mg/kg/day, ip bid for 4 days administered on 1st day of infection and measured through day 40 post infection. Format: functional, organism-based. The method, boiled down:
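Mice, groups of five, infected i.p. on day 0 with 2.5 × 10^5 parasites; dosing from day 1 at 50 mg/kg/day i.p., given either once daily for 7 days or split twice daily for 4 days. Treatment controls got pentamidine 2 mg/kg QD i.p. for 4 days. Read-out was microscopy of ≥20 fields of wet blood smears twice weekly to day 40; cure means no parasites.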

For series [24], the system named is Trypanosoma brucei brucei. Kind of series: Antiparasitic activity against Trypanosoma brucei brucei LAB 110 EATRO infected in mouse assessed as mean survival days at 50 mg/kg/day, ip administered on 1st day of infection and measured through day 40 post infection. The conditions noted are these: route intraperitoneal.
For the next series, the target named is CYP3A4 (Homo sapiens, UniProt P08684). The series is described as §1. The following applies: human.
Sequence of CYP3A4 (P08684 whole entry): as the sequence (P08684 whole entry) above
The target of another series is CYP2D6 (Homo sapiens, UniProt P10635). The description is as §2. The conditions noted are these: human.
Sequence of CYP2D6 (P10635 whole entry): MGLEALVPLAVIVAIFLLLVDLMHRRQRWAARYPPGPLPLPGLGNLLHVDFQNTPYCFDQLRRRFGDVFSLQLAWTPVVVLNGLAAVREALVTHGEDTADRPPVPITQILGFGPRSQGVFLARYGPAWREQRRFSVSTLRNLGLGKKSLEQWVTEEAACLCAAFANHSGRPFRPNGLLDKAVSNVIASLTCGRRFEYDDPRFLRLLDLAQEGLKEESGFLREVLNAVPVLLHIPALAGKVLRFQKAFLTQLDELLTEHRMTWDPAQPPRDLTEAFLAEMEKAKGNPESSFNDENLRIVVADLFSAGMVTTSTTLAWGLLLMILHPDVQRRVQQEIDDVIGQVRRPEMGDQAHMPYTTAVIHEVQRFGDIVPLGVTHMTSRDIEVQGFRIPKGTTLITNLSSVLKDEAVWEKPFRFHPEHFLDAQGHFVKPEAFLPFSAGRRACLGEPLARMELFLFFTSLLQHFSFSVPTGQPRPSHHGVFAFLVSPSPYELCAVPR
Another series deals with CYP2C9 (Homo sapiens, UniProt P11712). The series is described as §3. The conditions noted are these: human.
Sequence of CYP2C9 (P11712 whole entry): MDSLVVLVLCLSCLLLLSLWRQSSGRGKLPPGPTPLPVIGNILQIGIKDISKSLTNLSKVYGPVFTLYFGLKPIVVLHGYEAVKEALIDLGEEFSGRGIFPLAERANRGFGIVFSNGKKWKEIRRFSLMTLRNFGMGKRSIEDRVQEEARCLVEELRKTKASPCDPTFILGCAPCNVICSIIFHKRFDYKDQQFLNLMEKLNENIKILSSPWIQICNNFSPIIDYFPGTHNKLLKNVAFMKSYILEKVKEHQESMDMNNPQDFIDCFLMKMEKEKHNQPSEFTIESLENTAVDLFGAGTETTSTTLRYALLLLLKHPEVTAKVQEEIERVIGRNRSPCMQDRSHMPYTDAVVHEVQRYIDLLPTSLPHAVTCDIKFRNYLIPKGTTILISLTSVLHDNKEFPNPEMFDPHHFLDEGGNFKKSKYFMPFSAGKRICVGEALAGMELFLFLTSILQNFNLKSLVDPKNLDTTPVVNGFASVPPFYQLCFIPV
The next series concerns the target CYP2C19 (Homo sapiens, UniProt P33261). Described as §4. The following applies: human.
The next series deals with T2, CYP1A2 (Homo sapiens, UniProt P05177).
T2 sequence (P05177 whole entry): T1 sequence (P05177 whole entry)
The description is as §5. The following applies: human.

Sequence of Cytochrome P450 2C9 (P11712 whole entry): as above
Sequence of Cytochrome P450 2D6 (P10635 whole entry): as the sequence (P10635 whole entry) above
Sequence of CYP2C19 (P33261 whole entry): as the sequence (P33261 whole entry) above

Usually IC50 stands for the concentration that gives 50% inhibition. Low readings indicate greater potency in that assay, high ones weaker potency in that assay. The CLint scaled is the rate of metabolic loss divided by the concentration. Broadly, the AUC is the area under the concentration-time curve, a measure of exposure. A low value points to less exposure. The half-life is the time needed for the level to fall by half in the phase considered. By Cmax is commonly meant the highest concentration seen after dosing. What is called solubility (kinetic) is the concentration staying in solution when a stock, usually in DMSO, is diluted into the medium. Turning to `CN(C/C=C\CN)C[C@H]1O[C@@H](n2cnc3c(N)ncnc32)[C@H](F)[C@@H]1O`, the IC50 in series [1] was 0.172 µM; against Cytochrome P450 3A4, more than 5 µM; at Cytochrome P450 2D6, more than 5 µM; on Cytochrome P450 2C9 it was more than 5 µM; at Cytochrome P450 2C19, more than 5 µM; at Cytochrome P450 1A2, more than 5 µM. The CLint scaled in series [2] is less than 11 mL/min/kg; in series [3], less than 4.2 mL/min/kg; in series [4], less than 11 mL/min/kg; in [5], less than 4.2 mL/min/kg. The fraction unbound at 4 h in series [6] was 0.767; in series [7], 0.523. The AUC in series [8] worked out at 16300 ng·h/mL; in series [9], 140 ng·h/mL. Also, the half-life in series [10] is 1.93 h. For the same compound, the Cmax in series [11] amounted to 33000 ng/mL; in series [12], 30 ng/mL. In “in vivo”, the Kp is 0.86. Further, the solubility (kinetic) in [13] is more than 47 µg/mL.

Consider `CN(C/C=C\CN)C[C@H]1O[C@@H](n2cnc3c(N)ncnc32)[C@H](O)[C@@H]1O`, for which the IC50 in series [1] was 0.0014 µM; on Cytochrome P450 3A4, more than 5 µM; on Cytochrome P450 2D6, more than 5 µM; against Cytochrome P450 2C9 it was more than 5 µM; against Cytochrome P450 2C19, more than 5 µM; against Cytochrome P450 1A2, more than 5 µM. The Papp at 4 h in series [14] is 0.13 ×10⁻⁶ cm/s. The CLint scaled is less than 11 mL/min/kg in series [2], less than 4.2 mL/min/kg in series [3], less than 11 mL/min/kg in series [4] and less than 4.2 mL/min/kg in series [5]. Further, the fraction unbound at 4 h in series [6] was 0.271; in series [7] it was 0.302. The remaining at 4 h in series [15] and in [16] was 100% throughout. Moreover, the Papp A→B in series [17] stood at 3.25 ×10⁻⁶ cm/s. For the same compound, in series [18], the Papp B→A turned out to be 2.7 ×10⁻⁶ cm/s. Further, the AUC in series [8] is 20700 ng·h/mL; in [9] it was 360 ng·h/mL. The half-life in series [10] was 2.48 h. The Cmax in [11] was 44800 ng/mL; in series [12], 80 ng/mL. For the same compound, the Survival was more than 30 days in series [19], more than 40 days in [20] and more than 40 days in [24]. In [21], the Stability was 100%. In series [22], this compound yielded a Partition coefficient of 0.28. The outcome in series [23] was Active. The same compound yielded a Kp in the series “in vivo” of 1.7. Besides, the kinetic solubility in series [13] is more than 47 µg/mL.

Consider `CN(C/C=C\CN)C[C@H]1O[C@@H](n2cnc3c(N)ncnc32)[C@@H](F)[C@@H]1O`, for which the IC50 is 0.319 µM in series [1]; more than 5 µM against CYP3A4; more than 5 µM against CYP2D6; more than 5 µM at CYP2C9; more than 5 µM against CYP2C19; more than 5 µM at CYP1A2. In addition, the CLint scaled in series [2] is less than 11 mL/min/kg; in series [3], less than 4.2 mL/min/kg; in series [4], less than 11 mL/min/kg; in [5], less than 4.2 mL/min/kg. The results for the fraction unbound at 4 h in series [6] and in series [7] were 0.678 and 0.628, respectively. In series [13], the solubility (kinetic) is more than 47 µg/mL.
